Assay outcomes: PubChem, The Scripps Research Institute Molecular Screening Center
PLCg1 inh: inhibitors of human phospholipase C gamma1; P19174; purified PLC-gamma1, fluorogenic substrate, fluorescence; inhibition, % at 12.2 µM; 370,000 compounds, 0.84% hits; AID 720700; in the data active means inhibition above about 9.5%
PLCb3 inh: blocks human PLC-beta3 enzyme activity | Q01970 | inhibition, % at 12.2 µM | 370,000 compounds, 0.18% hits | Purified PLC-beta3, fluorogenic substrate, fluorescence; in the data active means inhibition above about 11%;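 further: 0% = median of compound wells on plate and 100% = full blocker control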
Tb MetRS inh: blocks T. brucei methionyl-tRNA synthetase activity | purified T. brucei MetRS, ATP depletion, Kinase-Glo luminescence | inhibition, % at 11.9 µM | 360,000 compounds, 0.4% hits | AID 624268;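 active means inhibition above a per-plate cutoff of the control wells' mean inhibition plus 3 SD, cut at about 5.5% in these data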;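 further: 0% = DMSO wells median and 100% = median of wells with control inhibitor compound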
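Test system – parasite MetRS enzyme · Reagent – substrates ATP, L-methionine and bulk Escherichia coli tRNA · Doses – 11.9 µM compound single dose, 0.9% DMSO · Times – 15 min enzyme-compound preincubation, 2 h reaction, 10 min detection, 25 °C · Signal – Kinase-Glo luminescence, ATP depletion format · Controls – DMSO-only wells as low control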
HGIII-sPLA2 inh: Blocks human group III sPLA2 activity; 370,000 compounds, 0.56% hits; Q9NZ20; inhibition, % at 12.2 µM; QFRET BODIPY PC-A2 liposome hydrolysis, fluorescence;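 active means inhibition above mean plus 3 SD of compounds lying within the high and low control bounds, cut at about 19% in these data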;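 further: 0% = median of test compound wells and 100% = no enzyme DMSO wells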
DAGLB inhibitor: blocks human DAGLB lipase activity; inhibition, % at 5.17 µM; HEK293T DAGLB membrane lysate, EnzChek fluorogenic substrate; 340,000 compounds, 0.059% hits; Q8NCG7; in the data active means inhibition above about 34%;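 further: 0% = enzyme with vehicle and 100% = wells lacking enzyme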
hGIII sPLA2 conf: human GIII-sPLA2 inhibition, confirmation; 2,000 compounds, 34% hits; shares compounds with HGIII-sPLA2 inh; inhibition, % at 12.2 µM; recombinant hGIII-sPLA2, BODIPY PC-A2 QFRET fluorescence;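 active means mean inhibition across triplicates above the hit cutoff set in the earlier primary screen, cut at about 19% in these data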;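 further: 0% = enzyme with DMSO and 100% = DMSO wells lacking enzyme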
535nm interf: 535nm fluorescence interference, HGIII-sPLA2 counter-screen; 2,000 compounds, 8.5% hits; AID 743282; inhibition, % at 12.2 µM; shares compounds with HGIII-sPLA2 inh; BODIPY FL product fluorescence interference, QFRET;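 active means average inhibition above the solvent-only control mean plus 3 SD, cut at about 6% in these data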;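 further: 0% = DMSO with substrate plus product and 100% = DMSO with substrate alone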
535nm interf DR: counter-screen for HGIII-sPLA2 inhibitors: 535nm fluorescence interference, dose response; 240 tested, under 10 active; IC50, µM; shares compounds with HGIII-sPLA2 inh; BODIPY FL product fluorescence interference, cell-free;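 active means IC50 at or below 10 µM; inactive means IC50 above 10 µM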
* hit, by the source's call; ! = not confirmed by another sample. Only some compounds are listed: those with a hit (about 1.9% of all), similar ones and a draw of the others.

How did O=C(O)c1cccc(Nc2ccc3nonc3c2[N+](=O)[O-])c1 do in these assays?
PLCg1 inh: 1; PLCb3 inh: -10; Tb MetRS inh: 0; HGIII-sPLA2 inh: 20*; DAGLB inhibitor: 3; hGIII sPLA2 conf: 2; 535nm interf: -6

What do the screens show for `CCCCCC/C(=N/O)c1ccccn1`?
PLCg1 inh: 4; PLCb3 inh: 3; Tb MetRS inh: 0; HGIII-sPLA2 inh: 22*; DAGLB inhibitor: 3; hGIII sPLA2 conf: 12; 535nm interf: -6

What do the screens show for `COc1ccc2nc(SCC(=O)NCCc3ccccc3)[nH]c2c1`?
PLCg1 inh: -4; PLCb3 inh: -6; Tb MetRS inh: 0; HGIII-sPLA2 inh: -6; DAGLB inhibitor: -3

Results for CC(=O)Nc1ccc(S(=O)(=O)NC2=C(N3CCN(Cc4ccccc4)CC3)C(=O)c3ccccc3C2=O)cc1 ?
PLCg1 inh: 4; PLCb3 inh: -1; Tb MetRS inh: 0; HGIII-sPLA2 inh: 21*!; DAGLB inhibitor: 25; hGIII sPLA2 conf: 25*; 535nm interf: -6

Results for O=C(NN1CCOCC1)c1cccc2ccccc12 ?
PLCg1 inh: 3; PLCb3 inh: -2; Tb MetRS inh: 1; HGIII-sPLA2 inh: 21*; DAGLB inhibitor: -3; hGIII sPLA2 conf: 5; 535nm interf: -7

What do the screens show for `COc1ccc(NC(=O)NNC(=O)c2ccc3ccccc3c2O)c(OC)c1`?
PLCg1 inh: -66; PLCb3 inh: -109; Tb MetRS inh: 0; HGIII-sPLA2 inh: 32*; DAGLB inhibitor: 1; hGIII sPLA2 conf: 34*; 535nm interf: 5; 535nm interf DR: >122

How did Cc1cccc(-n2cc(-c3ccccc3)[nH]c2=S)c1 do in these assays?
PLCg1 inh: -1; PLCb3 inh: -5; Tb MetRS inh: 0; HGIII-sPLA2 inh: 20*; DAGLB inhibitor: -1; hGIII sPLA2 conf: 31*; 535nm interf: 3

How did CCC(=O)NC(c1cccs1)c1cc([N+](=O)[O-])c2cccnc2c1OC (stereo not given) do in these assays?
PLCg1 inh: 18*; PLCb3 inh: -3; Tb MetRS inh: -2; HGIII-sPLA2 inh: 19*; hGIII sPLA2 conf: 17; 535nm interf: -4

What do the screens show for `CCC(=O)Nc1ccc2c(c1)C(=O)N(C)[C@@H]1CC[C@@H](CC(=O)NCc3ccc(OC)cc3)O[C@H]1CO2`?
PLCg1 inh: 3; PLCb3 inh: -4; HGIII-sPLA2 inh: 19*; hGIII sPLA2 conf: 1; 535nm interf: -5

How did O=C(NCC(c1ccco1)N1CCCC1)c1ccccc1F (stereo not given) do in these assays?
PLCg1 inh: -4; PLCb3 inh: -1; Tb MetRS inh: 0; HGIII-sPLA2 inh: -3; DAGLB inhibitor: -1

What do the screens show for `Cc1ccc(/C=N/NC(=O)c2ccc3nc[nH]c3c2)o1`?
PLCg1 inh: 1; PLCb3 inh: -8; Tb MetRS inh: 2; HGIII-sPLA2 inh: 21*; DAGLB inhibitor: -2; hGIII sPLA2 conf: 2; 535nm interf: -2

Results for COC(=O)c1ccc(N2CCOCC2)c(NC(=O)Nc2cccc(OC)c2)c1 ?
PLCg1 inh: -1; PLCb3 inh: 0; Tb MetRS inh: 0; HGIII-sPLA2 inh: 7; DAGLB inhibitor: -1

Results for COC(=O)[C@]12C[C@H](CC(=O)NCc3ccc(OC)c(OC)c3)C(=O)N(CCC3=CCCCC3)C1=C[C@H](C(C)(C)C)O[C@@H]2C ?
PLCg1 inh: 1; PLCb3 inh: 6; HGIII-sPLA2 inh: -13

Results for C#CCOCCOCCOCCNc1nc(N2CCN(C(=O)[C@H]([C@@H](C)CC)n3cc(CCCCN)nn3)CC2)nc(N2CCN(C(=O)[C@H](Cc3ccc(O)cc3)n3cc(CCO)nn3)CC2)n1 ?
PLCg1 inh: 5; PLCb3 inh: 2; HGIII-sPLA2 inh: -2

What do the screens show for `O=C(NCCc1ccncc1)Nc1ccc(F)cc1`?
PLCg1 inh: -2; PLCb3 inh: -7; Tb MetRS inh: -1; HGIII-sPLA2 inh: 20*; DAGLB inhibitor: -4; hGIII sPLA2 conf: 4; 535nm interf: -8

Results for Cc1cccc(C(=O)NC(=S)N2CCN(C(=S)NC(=O)c3cccc(C)c3)CC2)c1 ?
PLCg1 inh: -8; PLCb3 inh: 3; Tb MetRS inh: -1; HGIII-sPLA2 inh: 29*; DAGLB inhibitor: -3; hGIII sPLA2 conf: 19; 535nm interf: -5

How did OC[C@@H]1CN(Cc2ccncc2)C[C@H](n2cnc3c(NC4CCCC4)ncnc32)O1 do in these assays?
PLCg1 inh: -1; PLCb3 inh: -5; Tb MetRS inh: 0; HGIII-sPLA2 inh: 21*; hGIII sPLA2 conf: 0; 535nm interf: -10

What do the screens show for `CN(CCCS(=O)(=O)[O-])c1ccc(/C=C/c2ccc3ccccc3[n+]2C)cc1`?
PLCg1 inh: -9; PLCb3 inh: -18; Tb MetRS inh: 0; HGIII-sPLA2 inh: 21*; DAGLB inhibitor: 2; hGIII sPLA2 conf: 6; 535nm interf: -7

Results for CCn1c(SCC(=O)NN=Cc2c[nH]c3ccccc23)nc2ccccc21 ?
PLCg1 inh: -2; PLCb3 inh: -59; HGIII-sPLA2 inh: -26

What do the screens show for `Cc1cc(C)c(C)c(N=Nc2nc3ccccc3n2C)c1C`?
PLCg1 inh: -8; PLCb3 inh: -5; Tb MetRS inh: -1; HGIII-sPLA2 inh: 21*; DAGLB inhibitor: 29; hGIII sPLA2 conf: 39*; 535nm interf: -3; 535nm interf DR: >122

How did CCOc1ccc(NCC2CCOC(C)(C)C2)cc1 (stereo not given) do in these assays?
PLCg1 inh: 3; PLCb3 inh: 2; Tb MetRS inh: 0; HGIII-sPLA2 inh: 20*; DAGLB inhibitor: -3; hGIII sPLA2 conf: 12; 535nm interf: -4

What do the screens show for `CCN(C(=O)[C@@H](C1CC1)[C@@H](O)c1ccc(C(C)=O)cc1)c1ccccc1`?
PLCg1 inh: 0; PLCb3 inh: 1; HGIII-sPLA2 inh: 2

What do the screens show for `CCOc1ccccc1NC(=O)C(OC(=O)c1ccccc1O)c1ccccc1` (stereo not given)?
PLCg1 inh: 0; PLCb3 inh: -1; Tb MetRS inh: -1; HGIII-sPLA2 inh: 22*; DAGLB inhibitor: -8; hGIII sPLA2 conf: -18; 535nm interf: -11

Results for NNc1nc(-c2ccccc2)c2cc(Cl)ccc2n1 ?
PLCg1 inh: -81; PLCb3 inh: -121; Tb MetRS inh: 2; HGIII-sPLA2 inh: 19*; DAGLB inhibitor: -13; hGIII sPLA2 conf: 26*; 535nm interf: 4

What do the screens show for `CC(=O)N1CCN(c2ccc(NCc3ccc(-c4ccc(Br)cc4)o3)cc2)CC1`?
PLCg1 inh: -328; PLCb3 inh: -454; Tb MetRS inh: 0; HGIII-sPLA2 inh: 20*; DAGLB inhibitor: 8; hGIII sPLA2 conf: 20*; 535nm interf: -21
